# Rpn11 inh – Rpn11 (human) deubiquitinase inhibition | O00487 | human 26S proteasome, Ub4-pepOG fluorescence polarization; 20S core pre-blocked with epoxomicin | calls only at 20 µM | 360,000 compounds, 0.59% hits | AID 588493;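 active means inhibition at 20 µM, scaled to each plate's controls, above about 33%, limit read from the data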
# HNF4A DNA FP – change in binding of human HNF4 alpha to DNA; P41235; HNF4a-FITC DNA binding, fluorescence polarization, 1 h; activity change, % at 10 µM; 360,000 compounds, 0.3% hits; in the data active means activity change above about 30%, passing the limit was not always enough
# Target sequence (P41235 whole entry, looked up): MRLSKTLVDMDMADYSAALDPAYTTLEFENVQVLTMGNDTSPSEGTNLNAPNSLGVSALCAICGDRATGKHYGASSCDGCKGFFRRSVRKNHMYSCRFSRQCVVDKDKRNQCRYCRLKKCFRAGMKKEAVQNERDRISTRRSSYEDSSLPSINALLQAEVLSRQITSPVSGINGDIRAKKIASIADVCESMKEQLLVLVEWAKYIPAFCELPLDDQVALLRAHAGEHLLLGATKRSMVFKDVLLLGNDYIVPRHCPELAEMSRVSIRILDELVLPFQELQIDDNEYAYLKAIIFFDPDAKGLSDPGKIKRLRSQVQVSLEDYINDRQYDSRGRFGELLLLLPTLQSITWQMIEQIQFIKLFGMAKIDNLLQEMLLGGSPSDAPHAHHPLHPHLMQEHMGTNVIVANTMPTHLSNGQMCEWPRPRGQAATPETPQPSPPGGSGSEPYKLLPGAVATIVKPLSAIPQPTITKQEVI
# CSN deneddyl inh – blocks human CSN-mediated cullin deneddylation; Purified CSN, SCF-Nedd8-OG deneddylation, fluorescence polarization; 360,000 compounds, 0.38% hits; inhibition, % at 12.5 µM;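 active means pattern-corrected inhibition above about 35%, with an unprinted fluorescence ratio check between 0.5 and 1.5, limit read from the data, passing the limit was not always enough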
#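 Assay system: purified human Csn5 enzyme expressed in HEK293T cells; measure: % inhibition; also added: SCFSkp2-Nedd8OG substrate at 10 nM final; technique: fluorescence polarization; times: reaction 90 min, room temperature; medium: Tris buffer pH 7.5, NaCl, DTT, Tween-20, trehalose, ovalbumin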
# TPT1 inh – blocks Candida albicans tRNA 2'-phosphotransferase. 300,000 compounds, 0.81% hits. recombinant caTPT1, FP RNA substrate dephosphorylation. inhibition, % at 5 µM. AID 1962;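 active means inhibition above the mean of all tested compounds plus 3 SD, set per screening campaign, cut at about 24% in these data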
# UBC9 SUMO inh – SUMOylation inhibition | P63279 | HTRF SUMOylation assay, SAE1/SAE2 + UBC9, in vitro | inhibition, % at 35 µM | 290,000 compounds, 0.36% hits | AID 2006; in the data active means inhibition above about 50%, passing the limit was not always enough
# SENP1 FRET inh – inhibitors of human SENP1 SUMO protease catalytic domain | Q9P0U3 | recombinant SENP1 catalytic domain, CyPet-SUMO1-YPet FRET cleavage | inhibition, % at 10 µM | 360,000 compounds, 0.21% hits | AID 624204;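 active means inhibition at least 30% at 10 µM, raw YFP signal under a set limit, fluorescence ratio 0.5 to 1.5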
# Target sequence (Q9P0U3 419-644 limits assumed): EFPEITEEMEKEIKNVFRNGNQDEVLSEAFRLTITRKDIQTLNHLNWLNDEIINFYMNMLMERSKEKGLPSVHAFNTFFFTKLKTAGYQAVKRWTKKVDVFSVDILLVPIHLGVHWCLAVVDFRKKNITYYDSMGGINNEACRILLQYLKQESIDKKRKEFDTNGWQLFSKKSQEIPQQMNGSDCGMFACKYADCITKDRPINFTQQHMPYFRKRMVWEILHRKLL
#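 Test system: hSENP1 catalytic domain, recombinant; Amount: 20 pM final SENP1 enzyme; Medium: Tris pH 8 buffer plus EDTA, NaCl, BME, BSA, NP40, catalase; Schedule: 50 min enzyme reaction, room temperature, light-protected; Technique: FRET fluorescence in CFP and YFP emission channels; Controls: no-enzyme wells low, DMSO-plus-enzyme wells high control.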
# Rpn11 inh conf – confirmation of human proteasome Rpn11 inhibitors; shares compounds with Rpn11 inh; purified human 26S proteasome, Ub4-pepOG fluorescence polarization; proteasome pretreated with epoxomicin; inhibition, % at 20 µM; 1,900 compounds, 29% hits; AID 602318
# MMP-2 inh – counter-screen for RPN11 inhibitors: inhibition of human MMP-2. inhibition, % at 20 µM. shares compounds with Rpn11 inh. recombinant MMP-2, FRET peptide cleavage fluorescence. 1,900 compounds, 4% hits;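 further: human MMP-2 activated beforehand with APMA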
# Thrombin FP – counter-screen for RPN11 inhibitors: inhibition of bovine thrombin; bovine thrombin cleavage of Ub4-pepOG, fluorescence polarization; 1,900 compounds, 13% hits; shares compounds with Rpn11 inh; inhibition, % at 20 µM;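 active means mean inhibition at least 40% at 20 µM, or signal 3 deviations below plate average, so some actives read negative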
# SENP1 inh conf – SENP1 (human) inhibition, single concentration confirmation. shares compounds with SENP1 FRET inh. recombinant SENP1, CyPet-SUMO1-YPet FRET cleavage. inhibition, % at 10 µM. 520 compounds, 34% hits; in the data active means inhibition mostly above about 35%, no sharp cut-off; inactive means mostly below about 32%
# SENP1 kin conf – SENP1 (human) inhibition, kinetic confirmation. shares compounds with SENP1 FRET inh. recombinant SENP1, CyPet-SUMO1-YPet FRET kinetic cleavage. inhibition, % at 10 µM. 520 compounds, 26% hits; in the data active means inhibition mostly above about 32%, no sharp cut-off; inactive means mostly below about 29%
# Hits are given with their value; . = inactive; / = no result shown; + = active, no number. Hits are enriched below; roughly 1.8% of the tested compounds scored in any of these assays. Unless noted, no stated cut-off is given here; in the data, active means inhibition above about 40%; inactive means the rest.
SMILES,Rpn11 inh,HNF4A DNA FP,CSN deneddyl inh,TPT1 inh,UBC9 SUMO inh,SENP1 FRET inh,Rpn11 inh conf,MMP-2 inh,Thrombin FP,others
COc1ccc2cc(C(=O)C3CCCN(Cc4cnc(N5CCOCC5)s4)C3)ccc2c1 (stereo not given),+,.,.,.,.,.,.,.,.,
COc1ccccc1Cc1c(-c2ccc(Cl)cc2)nc2ccc(Br)cn12,+,.,.,/,/,42.0,40.5,.,50.8,SENP1 inh conf=.;SENP1 kin conf=.
CCOc1ccc2nc(N3C(=O)C(O)=C(C(=O)c4ccco4)C3c3ccco3)sc2c1 (stereo not given),.,.,.,/,/,.,/,/,/,
O=C(CN(C(=O)c1csnn1)c1ccc2c(c1)OCCO2)NCc1ccc(F)cc1,+,.,.,.,.,.,.,.,.,
CC(=O)N/C(=C\c1ccccc1)C(=O)OCC(=O)N(C)C1CCS(=O)(=O)C1 (stereo not given),.,.,.,/,/,.,/,/,/,
CCN1CCN(Cc2ccc(NC(=O)c3ccc(C)c(NC(=O)c4csc(-c5ccncc5)n4)c3)cc2C(F)(F)F)CC1,+,.,.,.,.,.,.,.,.,
CCOC(=O)C(CCCOc1cccc(CC)c1)C(=O)OCC,.,.,.,.,.,.,/,/,/,
O=c1nc(Nc2ccc(Br)cc2)sc2ccc([N+](=O)[O-])cc12,+,.,46.2,.,/,.,.,.,.,
Cc1cccc(OCCCC(=O)N2CCCCCC2)c1C,+,.,.,/,.,.,.,.,.,
Cc1ccc(/C=C2\SC(=S)N(CCC(=O)NNC(=O)c3ccncc3)C2=O)cc1,+,.,.,.,.,.,.,.,.,
Nc1ncnc(Sc2ccc(Cl)cc2)c1[N+](=O)[O-],+,.,.,.,.,.,.,.,.,
Cc1cc(=O)oc2cc(OCC(=O)N3CCN(c4ccccc4)CC3)ccc12,.,.,.,/,/,.,/,/,/,
COc1ccccc1Cc1c(-c2cccc(Br)c2)nc2ccc(Cl)cn12,+,.,.,/,/,33.0,60.2,.,.,SENP1 inh conf=.;SENP1 kin conf=.
COc1ccc2oc(=O)c(C(=O)NCc3ccccc3)cc2c1,.,.,.,.,.,.,/,/,/,
Cc1ccc(/C=C2\SC(=S)N(CCCC(=O)Nc3cc(C)on3)C2=O)cc1,.,.,.,.,.,.,/,/,/,
CCN(CC)CCCNC(=O)C(C)n1nc(C)c2sc3ccccc3c2c1=O (stereo not given),.,.,.,.,.,.,/,/,/,
O=C1NC(=S)SC1=Cc1cc(Br)ccc1O,+,79.8,.,/,/,32.1,.,.,.,SENP1 inh conf=96.0;SENP1 kin conf=52.1
NC1=NC(=O)/C(=C/c2cccs2)S1,.,.,.,.,.,.,/,/,/,
CC1(C)CC(=O)C(N=Nc2ccc(-c3ccccc3)cc2)=C(O)C1,+,.,.,.,.,62.7,.,.,.,SENP1 inh conf=.;SENP1 kin conf=.
Cc1ccc(/C=c2\sc3nc(-c4ccccc4Br)nn3c2=O)o1,+,.,50.1,.,.,.,.,.,.,
CCOc1cc(/C=C2\SC(=O)N=C2N)ccc1O,+,.,.,.,.,31.0,.,.,.,SENP1 inh conf=61.1;SENP1 kin conf=45.6
CO/C([O-])=N/c1c[n+](-c2ccc(Cl)cc2)no1,+,.,.,.,.,.,.,.,.,
COCC(C)n1c(C)cc(C(=O)COC(=O)c2c(C)nn(-c3ccccc3)c2C)c1C (stereo not given),.,.,.,.,.,.,/,/,/,
CCNC(=S)/N=C(\N)Nc1nc(C)c2cc(C)ccc2n1,+,.,.,.,.,.,.,.,.,
N#C/C(=C/c1ccc(Sc2nc3ccccc3[nH]2)o1)c1ccccc1F,.,.,.,.,.,.,/,/,/,
SMILES,Rpn11 inh,HNF4A DNA FP,CSN deneddyl inh,TPT1 inh,UBC9 SUMO inh,SENP1 FRET inh,Rpn11 inh conf,MMP-2 inh,Thrombin FP,others
N#C/C(=C\c1cccnc1)c1ccc([N+](=O)[O-])cc1,.,.,.,.,.,.,/,/,/,
Cc1cc(NS(=O)(=O)c2ccc(NC(=O)Nc3ccccc3)cc2)no1,.,.,.,.,.,.,/,/,/,
O=C(CSc1nc2ccccc2c(=O)n1Cc1ccco1)N1CCCC1,.,.,.,.,.,.,/,/,/,
Cc1cc(/C=C(/C#N)c2nc3ccccc3[nH]2)c(C)n1-c1ccccc1C(=O)O,+,.,.,.,.,.,74.9,.,50.8,
NC(N)=NCCCS(=O)(=O)Nc1ccc(Nc2c3ccccc3nc3cc([N+](=O)[O-])ccc23)cc1,+,.,.,/,/,51.2,.,.,48.1,SENP1 inh conf=.;SENP1 kin conf=.
COCCCNC(NC(=O)c1ccc(Br)cc1)C(Cl)(Cl)Cl (stereo not given),.,.,.,.,.,.,/,/,/,
O=C(CN1C(=O)c2cccc3cccc(c23)C1=O)N1CCN(c2ccccn2)CC1,.,.,.,.,.,.,/,/,/,
Cc1nc2c(sc3nc(N4CCOCC4)c4c(c32)CC(C)(C)OC4)c(-c2ccc(Cl)cc2)c1C(=O)O,+,.,.,.,.,.,.,.,.,
O=C(NCCSCc1ccccc1)c1ccc(C2SCC(=O)N2Cc2ccccc2)cc1 (stereo not given),+,.,.,.,.,63.1,42.7,.,.,SENP1 inh conf=44.7;SENP1 kin conf=50.1
COc1ccc2[nH]cc(CCNC(=O)c3ccccc3Cl)c2c1,+,.,.,.,.,.,.,.,.,
CCn1c(C)nc2cc(C(=O)N/N=C/c3cccc(OC)c3O)ccc21,.,.,.,.,.,.,/,/,/,
CCCNC(=O)c1onc(CSc2ccccc2)c1C(=O)NCCC,.,.,.,.,/,.,/,/,/,
NNC(=O)c1cc2c(ccc3ccccc32)o1,.,.,.,.,.,.,/,/,/,
CC(=O)N(C(C)=O)S(=O)(=O)c1ccc(N=NN2CCCCC2)cc1,.,.,.,.,.,.,/,/,/,
COc1ccccc1Cc1c(-c2cccc(Br)c2)nc2ccc(Br)cn12,.,.,.,/,/,.,/,/,/,
COCc1[nH][nH]c(=O)c1C=Nc1ccc(Oc2ccccc2)cc1,.,.,.,.,.,.,/,/,/,
